Test results from ChEMBL document CHEMBL1782023, “Spirocyclic lignans from Guaiacum (Zygophyllaceae) induce apoptosis in human breast cancer cell lines” (J Nat Prod, 2011).
pIC50: −log10 of the molar value. The source made the active and inactive calls. The rule behind the calls is not given here.

Key:
MDA-MB-231 [1] = test: Cell cycle arrest in human MDA-MB-231 cells assessed as increase of cells in sub-G0 phase after 24 hrs using annexin V/propidium iodide staining by flow cytometry; assay type: functional, cell-based
How it was run: (§1)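 Cells cultured in RPMI 1640 with 10% heat-inactivated FCS, 37 °C, 5% CO2. After 24 h of growth, cells were treated with test samples dissolved in DMSO for a further 24 h. Cell cycle distribution was measured by FACS with annexin V/propidium iodide double staining. For DNA content, singlet events were gated and 10 000-20 000 events were acquired. Read-out: percentage of cells in S phase and in sub-G0 phase.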

MDA-MB-231 [2] = test: Cell cycle arrest in human MDA-MB-231 cells assessed as decrease in cells in S phase after 24 hrs using annexin V/propidium iodide staining by flow cytometry; assay type: functional, cell-based; how it was run: as §1
MDA-MB-231 [3] = test: Induction of apoptosis in human MDA-MB-231 cells assessed as condensation of nucleus after 24 hrs using Hoechst 33342/propidium iodide staining […]; assay type: functional, cell-based
MDA-MB-231 [4] = test: Induction of apoptosis in human MDA-MB-231 cells assessed as condensation of cytoplasm after 24 hrs using Hoechst 33342/propidium iodide staining by FACS analysis; assay type: functional, cell-based
MDA-MB-231 [5] = test: Induction of apoptosis in human MDA-MB-231 cells assessed as chromatin condensation after 24 hrs using Hoechst 33342/propidium iodide staining […]; assay type: functional, cell-based
MDA-MB-231 [6] = test: Cytotoxicity against human MDA-MB-231 cells after 48 hrs by Alamar blue assay; assay type: functional, cell-based; details: MDA-MB-231, 48 h
How it was run: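 Cells were seeded at 5000 per well and grown for 24 h. Samples were then added from DMSO solution, with 0.1% DMSO as vehicle control. After 48 h incubation, viability was read from Alamar blue colour spectrophotometrically at 540 nm.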

MDA-MB-231 [7] = test: Induction of apoptosis in human MDA-MB-231 cells assessed as chromatin segregation after 24 hrs using Hoechst 33342/propidium iodide staining […]; assay type: functional, cell-based
MDA-MB-231 [8] = test: Cell cycle arrest in human MDA-MB-231 cells assessed as decrease in cells in S phase at 30 ug/ml after 24 hrs using annexin V/propidium iodide staining by flow cytometry (reference value: 13%); assay type: functional; design: scale not given: the % may be the effect or the level left; how it was run: as §1
MDA-MB-231 [9] = test: Induction of apoptosis in human MDA-MB-231 cells assessed as loss of membrane […] at 1.2 to 30 ug/ml using Hoechst 33342/propidium iodide staining by FACS analysis; assay type: functional, cell-based; details: TDE = time-dependent effect
MDA-MB-231 [10] = test: Induction of apoptosis in human MDA-MB-231 cells assessed as condensation of nucleus at 1.2 to 30 ug/ml using Hoechst 33342/propidium iodide staining […]; assay type: functional, cell-based; details: TDE = time-dependent effect
MDA-MB-231 [11] = test: Induction of apoptosis in human MDA-MB-231 cells assessed as condensation of cytoplasm at 1.2 to 30 ug/ml […]; assay type: functional, cell-based; details: TDE = time-dependent effect
MDA-MB-231 [12] = test: Induction of apoptosis in human MDA-MB-231 cells assessed as chromatin condensation at 1.2 to 30 ug/ml using Hoechst 33342/propidium iodide staining […]; assay type: functional, cell-based; details: TDE = time-dependent effect
MDA-MB-231 [13] = test: Induction of apoptosis in human MDA-MB-231 cells assessed as chromatin segregation at 1.2 to 30 ug/ml using Hoechst 33342/propidium iodide staining […]; assay type: functional, cell-based; details: TDE = time-dependent effect
MDA-MB-231 [14] = test: Induction of apoptosis in human MDA-MB-231 cells assessed as loss of membrane […] after 24 hrs using Hoechst 33342/propidium iodide staining by FACS analysis; assay type: functional, cell-based

| Compound | Activity (MDA-MB-231 [1]) | Activity (MDA-MB-231 [2]) | pIC50 (MDA-MB-231 [6]) | Activity (MDA-MB-231 [8]) [%] | also measured |
| --- | --- | --- | --- | --- | --- |
| CC[C@@]1(O)C(=O)OCc2c1cc1n(c2=O)Cc2cc3ccccc3nc2-1 | Active | Dose-dependent effect | – | – | – |
| C=C1[C@@H](c2ccc(O)c(OC)c2)O[C@@H](c2ccc(O)c(OC)c2)[C@@]12CCC1=C(C2)[C@@H](c2ccc(O)c(OC)c2)O[C@H]1c1ccc(O)c(OC)c1 [RAMONANIN A] | Active | Dose-dependent effect | 4.74 | <4 | Activity (MDA-MB-231 [3]): Dose-dependent effect; Activity (MDA-MB-231 [4]): Dose-dependent effect; Activity (MDA-MB-231 [5]): Dose-dependent effect; Activity (MDA-MB-231 [7]): Dose-dependent effect; Activity (MDA-MB-231 [9]): tde; Activity (MDA-MB-231 [10]): tde; Activity (MDA-MB-231 [11]): tde; Activity (MDA-MB-231 [12]): tde; Activity (MDA-MB-231 [13]): tde; Activity (MDA-MB-231 [14]): Dose-dependent effect |
| C=C1[C@H](c2ccc(O)c(OC)c2)O[C@H](c2ccc(O)c(OC)c2)[C@@]12CCC1=C(C2)[C@@H](c2ccc(O)c(OC)c2)O[C@H]1c1ccc(O)c(OC)c1 [RAMONANIN B] | Active | Dose-dependent effect | 4.74 | <4 | – |
| C=C1[C@@H](c2ccc(O)c(OC)c2)O[C@@H](c2ccc(O)c(OC)c2)[C@@]12CCC1=C(C2)[C@H](c2ccc(O)c(OC)c2)O[C@@H]1c1ccc(O)c(OC)c1 [RAMONANIN C] | – | – | 4.74 | – | – |
| C=C1[C@@H](c2ccc(O)c(OC)c2)O[C@@H](c2ccc(O)c(OC)c2)[C@@]12CCC1=C(C2)[C@@H](c2ccc(O)c(OC)c2)O[C@@H]1c1ccc(O)c(OC)c1 [RAMONANIN D] | – | – | 4.74 | – | – |
